Measurements taken from ChEMBL document CHEMBL1821679, “Targeting the heat shock protein 90 dimer with dimeric inhibitors” (J Med Chem, 2011).
The source made the active and inactive calls. The rule behind the calls is not given here.

Legend:
[1] = tested on: SK-BR-3; assay: Antiproliferative activity against human SKBR3 cells after 72 hrs by MTS/PMS assay; type: functional, cell-based; details: SK-BR-3, 72 h
In short: (§1)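 Cells grown in medium with non-essential amino acids, 2 mM L-glutamine, streptomycin, penicillin and 10% FBS at 37 °C, 5% CO2; seeded 2000/well, attached overnight. Test agent added over a concentration range in DMSO (1% final), 72 h exposure. Viable cells counted by MTS/PMS read-out against 1% DMSO wells as 100% proliferation. IC50 taken as mean ± SD of at least two separate experiments, each in triplicate.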

[2] = tested on: MCF7; assay: Antiproliferative activity against human MCF7 cells after 72 hrs by MTS/PMS assay; type: functional, cell-based; details: MCF7, 72 h; in short: as §1
[3] = Antiproliferative activity against human PC3MM2 cells after 72 hrs by MTS/PMS assay; type: functional, cell-based; details: PC3MM2, 72 h; in short: as §1
[4] = tested on: A549; assay: Antiproliferative activity against human A549 cells after 72 hrs by MTS/PMS assay; type: functional, cell-based; details: A549, 72 h; in short: as §1
[5] = tested on: HT-29; assay: Antiproliferative activity against human HT-29 cells after 72 hrs by MTS/PMS assay; type: functional, cell-based; details: HT-29, 72 h; in short: as §1
[6] = target: T1, Heat shock protein HSP90 (Homo sapiens) (UniProt P07900+P08238); assay: Inhibition of Hsp90 in human MCF7 cells assessed as induction of Her2 degradation at 5 fold IC50 after 24 hrs by Western blot method; type: cell-based
In short: (§2)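 MCF-7 cells treated 24 h with compound in DMSO (1% final); geldanamycin 500 nM served as positive control and DMSO as vehicle control. Cells harvested in cold PBS and lysed 1 h on ice in RIPA with 1 mM PMSF, 2 mM orthovanadate and protease inhibitors. Lysates clarified 14,000g, 15 min, 4 °C. Protein (20 µg, BCA) resolved under reducing conditions and blotted on PVDF for Her2, Raf and Akt, with actin as loading control. Detection by HRP secondary antibody and chemiluminescence.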

[7] = target: T1, Heat shock protein HSP90 (Homo sapiens); assay: Inhibition of Hsp90 in human MCF7 cells assessed as induction of Her2 degradation at 0.5 fold IC50 after 24 hrs by Western blot method; type: cell-based; in short: as §2
[8] = target: T1, Heat shock protein HSP90 (Homo sapiens); assay: Inhibition of Hsp90 in human MCF7 cells assessed as induction of Raf degradation at 5 fold IC50 after 24 hrs by Western blot method; type: cell-based; in short: as §2
[9] = target: T1, Heat shock protein HSP90 (Homo sapiens); assay: Inhibition of Hsp90 in human MCF7 cells assessed as induction of Raf degradation at 0.5 fold IC50 after 24 hrs by Western blot method; type: cell-based; in short: as §2
[10] = target: T1, Heat shock protein HSP90 (Homo sapiens); assay: Inhibition of Hsp90 in human MCF7 cells assessed as induction of Akt degradation at 5 fold IC50 after 24 hrs by Western blot method; type: cell-based; in short: as §2
[11] = target: T1, Heat shock protein HSP90 (Homo sapiens); assay: Inhibition of Hsp90 in human MCF7 cells assessed as induction of Akt degradation at 0.5 fold IC50 after 24 hrs by Western blot method; type: cell-based; in short: as §2

| IC50 [1] [µM] | IC50 [2] [µM] | IC50 [4] [µM] | IC50 [5] [µM] | inhibition [6] | inhibition [7] | inhibition [8] | inhibition [9] | inhibition [10] | inhibition [11] | SMILES | IC50 [3] [µM] |
| --- | --- | --- | --- | --- | --- | --- | --- | --- | --- | --- | --- |
| 1.19 | 2.82 | 30.4 | 26.3 |  |  |  |  |  |  | Cc1c(OC2CCN(C)CC2)ccc2cc(NC(=O)CCCCCCC(=O)Nc3cc4ccc(OC5CCN(C)CC5)c(C)c4oc3=O)c(=O)oc12 | 13.8 |
| 4.1 | 2.61 |  |  |  |  |  |  |  |  | COc1cc2cc(NC(=O)CC/C=C/CCC(=O)Nc3cc4cc(OC)c(O[C@H]5OC(C)(C)[C@@H](OC)[C@H](O)[C@@H]5O)c(C)c4oc3=O)c(=O)oc2c(C)c1O[C@H]1OC(C)(C)[C@@H](OC)[C@H](O)[C@@H]1O |  |
| 1.95 | 1.85 | 28.9 | 11.7 |  |  |  |  |  |  | COc1cc(C(=O)Nc2cc3ccc(O[C@@H]4OC(C)(C)[C@H](OC)[C@@H](O)[C@H]4O)c(C)c3oc2=O)cc(-c2cc(OC)cc(C(=O)Nc3cc4ccc(O[C@@H]5OC(C)(C)[C@H](OC)[C@@H](O)[C@H]5O)c(C)c4oc3=O)c2)c1 | 12.5 |
| 1.5 | 3.9 |  |  |  |  |  |  |  |  | CO[C@H]1[C@H](O)[C@H](O)[C@@H](Oc2ccc3cc(NC(=O)CC/C=C/CCC(=O)Nc4cc5ccc(O[C@H]6OC(C)(C)[C@@H](OC)[C@H](O)[C@@H]6O)c(C)c5oc4=O)c(=O)oc3c2C)OC1(C)C |  |
| 9.5 | 11.7 | 93.5 | 62.7 |  |  |  |  |  |  | COc1ccc(C(=O)Nc2cc3ccc(OCCCN(C)C)c(C)c3oc2=O)cc1-c1cc(C(=O)Nc2cc3ccc(OCCCN(C)C)c(C)c3oc2=O)ccc1OC | 52.3 |
| 0.71 | 1.46 |  |  | Active | Active | Active | Active | Active | Active | COc1c(OC2CCN(C)CC2)ccc2cc(NC(=O)C/C=C/CC(=O)Nc3cc4ccc(OC5CCN(C)CC5)c(OC)c4oc3=O)c(=O)oc12 | 8.63 |
| 106 | 168 |  |  |  |  |  |  |  |  | COc1cc2cc(NC(=O)C/C=C/CC(=O)Nc3cc4cc(OC)c(O[C@H]5OC(C)(C)[C@@H](OC)[C@H](O)[C@@H]5O)c(C)c4oc3=O)c(=O)oc2c(C)c1O[C@H]1OC(C)(C)[C@@H](OC)[C@H](O)[C@@H]1O |  |
| 0.86 | 1.26 |  |  |  |  |  |  |  |  | CO[C@@H]1[C@@H](O)[C@@H](O)[C@H](Oc2ccc3cc(NC(=O)c4cccc(-c5cccc(C(=O)Nc6cc7ccc(O[C@@H]8OC(C)(C)[C@H](OC)[C@@H](O)[C@H]8O)c(C)c7oc6=O)c5)c4)c(=O)oc3c2C)OC1(C)C |  |
| > 100 | > 100 |  |  |  |  |  |  |  |  | COc1c(O[C@H]2OC(C)(C)[C@@H](OC)[C@H](O)[C@@H]2O)ccc2cc(NC(=O)C/C=C/CC(=O)Nc3cc4ccc(O[C@H]5OC(C)(C)[C@@H](OC)[C@H](O)[C@@H]5O)c(OC)c4oc3=O)c(=O)oc12 |  |
| 1.26 | 2.46 |  |  |  |  |  |  |  |  | Cc1c(OC2CCN(C)CC2)ccc2cc(NC(=O)CCCCC(=O)Nc3cc4ccc(OC5CCN(C)CC5)c(C)c4oc3=O)c(=O)oc12 |  |
| 4.98 | 14.2 |  |  |  |  |  |  |  |  | COc1ccc(C(=O)Nc2cc3ccc(OC4CCN(C)CC4)c(C)c3oc2=O)cc1-c1cc(C(=O)Nc2cc3ccc(OC4CCN(C)CC4)c(C)c3oc2=O)ccc1OC |  |
| 0.37 | 0.88 | 1.21 |  | Active | Active | Active | Active | Active | Active | COc1c(OC2CCN(C)CC2)ccc2cc(NC(=O)CCC/C=C/CCCC(=O)Nc3cc4ccc(OC5CCN(C)CC5)c(OC)c4oc3=O)c(=O)oc12 | 0.05 |
| 2.84 | 3.68 | 13.2 | 3.9 |  |  |  |  |  |  | Cc1c(OC2CCN(C)CC2)ccc2cc(NC(=O)CCCCCCCCC(=O)Nc3cc4ccc(OC5CCN(C)CC5)c(C)c4oc3=O)c(=O)oc12 | 10.2 |
| > 100 | 49.9 | 77.6 |  |  |  |  |  |  |  | Cc1c(OC2CCN(C)CC2)ccc2cc(NC(=O)CC/C=C\CCC(=O)Nc3cc4ccc(OC5CCN(C)CC5)c(C)c4oc3=O)c(=O)oc12 | 32.9 |
| 1.16 | 0.76 | 35.4 | 36.5 | Active | Active | Active | Active | Active | Active | COc1ccc(C(=O)Nc2cc3ccc(O[C@@H]4OC(C)(C)[C@H](OC)[C@@H](O)[C@H]4O)c(C)c3oc2=O)cc1-c1cc(C(=O)Nc2cc3ccc(O[C@@H]4OC(C)(C)[C@H](OC)[C@@H](O)[C@H]4O)c(C)c3oc2=O)ccc1OC | 36.7 |
| 0.11 | 0.72 |  |  | Active | Active | Active | Active | Active | Active | COc1ccc(C(=O)Nc2cc3cc(OC)c(O[C@@H]4OC(C)(C)[C@H](OC)[C@@H](O)[C@H]4O)c(C)c3oc2=O)cc1-c1cc(C(=O)Nc2cc3cc(OC)c(O[C@@H]4OC(C)(C)[C@H](OC)[C@@H](O)[C@H]4O)c(C)c3oc2=O)ccc1OC |  |
| 0.22 | 0.31 | 37.7 |  | Active | Active | Active | Active | Active | Active | COc1cc2cc(NC(=O)CCC/C=C/CCCC(=O)Nc3cc4cc(OC)c(OC5CCN(C)CC5)c(C)c4oc3=O)c(=O)oc2c(C)c1OC1CCN(C)CC1 | 0.38 |
| 0.51 | 0.73 |  |  |  |  |  |  |  |  | Cc1c(OC2CCN(C)CC2)ccc2cc(NC(=O)CCCC/C=C/CCCCC(=O)Nc3cc4ccc(OC5CCN(C)CC5)c(C)c4oc3=O)c(=O)oc12 |  |
| 0.27 | 0.56 | 1.25 |  | Active | Active | Active | Active | Active | Active | COc1cc2cc(NC(=O)C/C=C/CC(=O)Nc3cc4cc(OC)c(OC5CCN(C)CC5)c(C)c4oc3=O)c(=O)oc2c(C)c1OC1CCN(C)CC1 | 0.17 |
| > 100 | 53.1 |  |  |  |  |  |  |  |  | CO[C@H]1[C@H](O)[C@H](O)[C@@H](Oc2ccc3cc(NC(=O)C/C=C/CC(=O)Nc4cc5ccc(O[C@H]6OC(C)(C)[C@@H](OC)[C@H](O)[C@@H]6O)c(C)c5oc4=O)c(=O)oc3c2C)OC1(C)C |  |
| 11.8 | > 100 |  |  |  |  |  |  |  |  | COc1ccc(C(=O)Nc2cc3ccc(OC(C)=O)c(C)c3oc2=O)cc1-c1cc(C(=O)Nc2cc3ccc(OC(C)=O)c(C)c3oc2=O)ccc1OC |  |
| 2.22 | 1.12 | 1.22 |  | inactive | inactive | inactive | inactive | inactive | inactive | COc1c(OC2CCN(C)CC2)ccc2cc(NC(=O)CC/C=C/CCC(=O)Nc3cc4ccc(OC5CCN(C)CC5)c(OC)c4oc3=O)c(=O)oc12 | 0.06 |
| 52 | > 100 |  |  |  |  |  |  |  |  | COc1c(O[C@H]2OC(C)(C)[C@@H](OC)[C@H](O)[C@@H]2O)ccc2cc(NC(=O)CC/C=C/CCC(=O)Nc3cc4ccc(O[C@H]5OC(C)(C)[C@@H](OC)[C@H](O)[C@@H]5O)c(OC)c4oc3=O)c(=O)oc12 |  |
| 28.5 | 38 |  |  |  |  |  |  |  |  | COc1cc(C(=O)Nc2cc3ccc(O[C@@H]4OC(C)(C)[C@H](OC)[C@@H](O)[C@H]4O)c(C)c3oc2=O)cc(-c2cc(C(=O)Nc3cc4ccc(O[C@@H]5OC(C)(C)[C@H](OC)[C@@H](O)[C@H]5O)c(C)c4oc3=O)ccc2OC)c1 |  |
| 1.1 | 1.31 | 1.44 |  | Active | Active | Active | Active | Active | Active | COc1cc2cc(NC(=O)CC/C=C/CCC(=O)Nc3cc4cc(OC)c(OC5CCN(C)CC5)c(C)c4oc3=O)c(=O)oc2c(C)c1OC1CCN(C)CC1 | 4.86 |

| SMILES | IC50 [1] [µM] | IC50 [2] [µM] | IC50 [4] [µM] | IC50 [5] [µM] | inhibition [6] | inhibition [7] | inhibition [8] | inhibition [9] | inhibition [10] | inhibition [11] | IC50 [3] [µM] |
| --- | --- | --- | --- | --- | --- | --- | --- | --- | --- | --- | --- |
| CO[C@H]1[C@H](OC(=O)c2ccc(C)[nH]2)[C@H](O)[C@@H](Oc2ccc3c(O)c(NC(=O)c4c[nH]c(C(=O)Nc5c(O)c6ccc(O[C@H]7OC(C)(C)[C@@H](OC)[C@H](OC(=O)c8ccc(C)[nH]8)[C@@H]7O)c(C)c6oc5=O)c4C)c(=O)oc3c2C)OC1(C)C [COUMERMYCIN A1] | 5 | 8.8 |  |  |  |  |  |  |  |  |  |
